According to the array DNA melting data of Ke et al. (doi:10.1101/2024.01.08.574731):

Key:
[1] = folding enthalpy; higher = less favourable; fluorescence melt of hairpins on a sequencing array, two-state fit; details: sodium 0.088 M
Summary of the method: (§1)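 Hairpins were imaged by Cy3 fluorescence on a sequenced MiSeq flow cell with annealed Cy3 and quencher oligos, in 50 mM Na-HEPES pH 8.0, 25 mM NaCl, in 2.5 °C steps up to 60 °C. Bootstrapped two-state fits of normalised signals gave melting temperature and folding enthalpy. Four replicates were combined by inverse variance, and fitted temperatures were raised by 9.35 °C to match UV melts.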

[2] = melting temperature; fluorescence melt of hairpins on a sequencing array, two-state fit, raised by 9.35 °C to match UV melts; details: sodium 0.088 M
Summary of the method: as §1

GCTAGAGGAAACTCTAGC (((((((....))))))) gave a folding enthalpy [1] of -44 kcal/mol and a Tm [2] of 58.5 °C.

GCTAGATCGAAAGATAGC (((..(((....)))))) showed a folding enthalpy [1] of -19.4 kcal/mol and a Tm [2] of 36.4 °C.

With GCTAGCCGAAAGGCCAGC (((.(((....))).))) the folding enthalpy [1] was -20.8 kcal/mol and the Tm [2] was 54.3 °C.

GCTAGCGAAAGCTATAGC ((((((....)))..))) showed a folding enthalpy [1] of -18.5 kcal/mol and a Tm [2] of 46.5 °C.

For GCTAGCGAAAGCTCCAGC ((((((....)))..))), the folding enthalpy [1] was -10.8 kcal/mol and the Tm [2] was 33.1 °C.

In the case of GCTAGCGAAAGCTGAAGC ((((((....)))..))), the folding enthalpy [1] was -15 kcal/mol and the Tm [2] was 43.1 °C.

With GCTAGCGAAAGCTGAGC ((((((....))).))) the folding enthalpy [1] was -28.5 kcal/mol and the Tm [2] was 49.9 °C.

Work on GCTAGCGAAAGCTGGAGC ((((((....)))..))) yielded a folding enthalpy [1] of -14.1 kcal/mol and a Tm [2] of 43.2 °C.

In the case of GCTAGCGAAAGCTTAAGC ((((((....)))..))), the folding enthalpy [1] was -16.9 kcal/mol and the Tm [2] was 43.2 °C.

GCTAGCGGAAACGTTAGC ((((.((....)).)))) gave a folding enthalpy [1] of -34.1 kcal/mol and a Tm [2] of 51.3 °C.

Sequence GCTAGGCCGAAAGGCAGC (((..(((....)))))) has a folding enthalpy [1] of -15.1 kcal/mol and a Tm [2] of 47.8 °C.

In the case of GCTAGGCGAAAGCCTGGC ((.((((....)))).)), the folding enthalpy [1] was -21.1 kcal/mol and the Tm [2] was 68.2 °C.

GCTAGGCGAAAGCGTTGC ((.(.((....)).).)) gave a folding enthalpy [1] of -21.9 kcal/mol and a Tm [2] of 42 °C.

With GCTAGGCGAAAGCTAAGC (((..((....))..))) the folding enthalpy [1] was -18.6 kcal/mol and the Tm [2] was 48.7 °C.

Sequence GCTAGGGGAAACCCTAGC (((((((....))))))) has a folding enthalpy [1] of -44.2 kcal/mol and a Tm [2] of 65.9 °C.

GCTAGTACGAAAGTAAGC (((..(((....)))))) showed a folding enthalpy [1] of -14.7 kcal/mol and a Tm [2] of 28.2 °C.

Work on GCTATCGAAAGATACAGC ((((((....)))..))) yielded a folding enthalpy [1] of -20.8 kcal/mol and a Tm [2] of 32.6 °C.

GCTATCGAAAGATAGC ((((((....)))))) showed a folding enthalpy [1] of -39 kcal/mol and a Tm [2] of 66.4 °C.

In the case of GCTATCGAAAGATGAAGC ((((((....)))..))), the folding enthalpy [1] was -16.2 kcal/mol and the Tm [2] was 32.8 °C.

GCTATGCGAAAGCAAGC (((.(((....)))))) gave a folding enthalpy [1] of -17.5 kcal/mol and a Tm [2] of 51.7 °C.

With GCTATGCGAAAGCACTGC ((..(((....)))..)) the folding enthalpy [1] was -15.3 kcal/mol and the Tm [2] was 36.3 °C.

GCTATGCGAAAGCAGCGC ((..(((....)))..)) gave a folding enthalpy [1] of -18.9 kcal/mol and a Tm [2] of 54.2 °C.

Work on GCTATGCGAAAGCATGGC ((.((((....)))).)) yielded a folding enthalpy [1] of -32 kcal/mol and a Tm [2] of 65 °C.

GCTATGCGAAAGCCTAGC ((((.((....)).)))) showed a folding enthalpy [1] of -28.8 kcal/mol and a Tm [2] of 52.4 °C.

Work on GCTATGCGAAAGCGTCGC ((.(.((....)).).)) yielded a folding enthalpy [1] of -18.1 kcal/mol and a Tm [2] of 43.2 °C.

In the case of GCTATGCGAAAGCGTGGC ((.(.((....)).).)), the folding enthalpy [1] was -26.1 kcal/mol and the Tm [2] was 53.5 °C.

With GCTATGCGAAAGCGTTGC ((.(.((....)).).)) the folding enthalpy [1] was -22.9 kcal/mol and the Tm [2] was 48.9 °C.

Sequence GCTATGCGAAAGCTTCGC ((.(.((....)).).)) has a folding enthalpy [1] of -14.2 kcal/mol and a Tm [2] of 41.5 °C.

GCTATGGGAAACCACAGC (((.(((....))).))) showed a folding enthalpy [1] of -23.7 kcal/mol and a Tm [2] of 38.6 °C.

For GCTATTACGAAAGTAAGC (((..(((....)))))), the folding enthalpy [1] was -13.6 kcal/mol and the Tm [2] was 30 °C.

Sequence GCTATTCGAAAGAAAGC (((.(((....)))))) has a folding enthalpy [1] of -20.1 kcal/mol and a Tm [2] of 32.1 °C.

With GCTATTCGAAAGAACAGC (((.(((....))).))) the folding enthalpy [1] was -29.6 kcal/mol and the Tm [2] was 40.4 °C.

Work on GCTATTGGAAACGATAGC (((((.(....).))))) yielded a folding enthalpy [1] of -32.4 kcal/mol and a Tm [2] of 44.8 °C.

GCTCAACGAAAGTTTAGC (((.(((....))).))) gave a folding enthalpy [1] of -28.2 kcal/mol and a Tm [2] of 44.5 °C.

GCTCAAGGAAACCTGAGC (((((.(....).))))) showed a folding enthalpy [1] of -35.4 kcal/mol and a Tm [2] of 46.9 °C.

For GCTCACACGAAAGTGAGC (((..(((....)))))), the folding enthalpy [1] was -32 kcal/mol and the Tm [2] was 60.5 °C.

Sequence GCTCACGAAAGTGAAAGC ((((((....)))..))) has a folding enthalpy [1] of -21 kcal/mol and a Tm [2] of 48.9 °C.

Work on GCTCACGAAAGTGAAGC ((((((....))).))) yielded a folding enthalpy [1] of -29 kcal/mol and a Tm [2] of 56 °C.

For GCTCACGAAAGTGGGAGC ((((((....)))..))), the folding enthalpy [1] was -20.1 kcal/mol and the Tm [2] was 49.9 °C.

With GCTCACGAAAGTGTAAGC ((((((....)))..))) the folding enthalpy [1] was -19 kcal/mol and the Tm [2] was 45.4 °C.

Sequence GCTCACGAAAGTGTAGC ((((((....))).))) has a folding enthalpy [1] of -24.6 kcal/mol and a Tm [2] of 51.5 °C.

GCTCACGGAAACGCAAGC (((..((....))..))) gave a folding enthalpy [1] of -8.31 kcal/mol and a Tm [2] of 26.8 °C.

Sequence GCTCAGAAATGAGC (((((....))))) has a folding enthalpy [1] of -26.8 kcal/mol and a Tm [2] of 55.4 °C.

GCTCAGACGAAAGTCAGC (((..(((....)))))) gave a folding enthalpy [1] of -15.5 kcal/mol and a Tm [2] of 41 °C.

GCTCAGCGAAAGCCGAGC ((((.((....)).)))) gave a folding enthalpy [1] of -28.1 kcal/mol and a Tm [2] of 63.5 °C.

With GCTCAGCGAAAGCTAGGC ((..(((....)))..)) the folding enthalpy [1] was -15.5 kcal/mol and the Tm [2] was 44.5 °C.

Sequence GCTCAGCGAAAGCTGCGC ((.((((....)))).)) has a folding enthalpy [1] of -24.8 kcal/mol and a Tm [2] of 59.9 °C.

Sequence GCTCAGCGAAAGCTTGGC ((..(((....)))..)) has a folding enthalpy [1] of -18.8 kcal/mol and a Tm [2] of 39.7 °C.

For GCTCAGGCGAAAGCCAGC (((..(((....)))))), the folding enthalpy [1] was -12.6 kcal/mol and the Tm [2] was 42.8 °C.

Work on GCTCAGGGAAACCCAAGC (((..((....))..))) yielded a folding enthalpy [1] of -12.9 kcal/mol and a Tm [2] of 33.3 °C.

For GCTCAGGGAAACCTAAGC (((.(((....))).))), the folding enthalpy [1] was -20.6 kcal/mol and the Tm [2] was 34.1 °C.

In the case of GCTCAGGGAAACTTGAGC (((((.(....).))))), the folding enthalpy [1] was -33.3 kcal/mol and the Tm [2] was 48.7 °C.

With GCTCATCCGAAAGGAAGC (((..(((....)))))) the folding enthalpy [1] was -11.2 kcal/mol and the Tm [2] was 29.8 °C.

GCTCATCGAAAGATAGC (((.(((....)))))) showed a folding enthalpy [1] of -26.3 kcal/mol and a Tm [2] of 42.3 °C.

With GCTCATCGAAAGATCAGC (((.(((....))).))) the folding enthalpy [1] was -29.6 kcal/mol and the Tm [2] was 34.7 °C.

With GCTCATGGAAACACGAGC ((((.((....)).)))) the folding enthalpy [1] was -38.1 kcal/mol and the Tm [2] was 42.6 °C.

In the case of GCTCATGGAAACATGAAC (.(((((....))))).), the folding enthalpy [1] was -18.3 kcal/mol and the Tm [2] was 35.7 °C.

Work on GCTCATGGAAACATGAGC (((((((....))))))) yielded a folding enthalpy [1] of -33 kcal/mol and a Tm [2] of 67.6 °C.

GCTCCAGAAATGGAGC ((((((....)))))) gave a folding enthalpy [1] of -32 kcal/mol and a Tm [2] of 65.8 °C.

Sequence GCTCCAGGAAACTAGAGC ((((.((....)).)))) has a folding enthalpy [1] of -25.4 kcal/mol and a Tm [2] of 36.5 °C.

Sequence GCTCCATCGAAAGATAGC (((..(((....)))))) has a folding enthalpy [1] of -10.7 kcal/mol and a Tm [2] of 24.6 °C.

In the case of GCTCCCGAAAGGGACAGC ((((((....)))..))), the folding enthalpy [1] was -12.6 kcal/mol and the Tm [2] was 44.7 °C.

For GCTCCCGAAAGGGGAAGC ((((((....)))..))), the folding enthalpy [1] was -19.2 kcal/mol and the Tm [2] was 50 °C.

GCTCCCGAAAGGGGTAGC ((((((....)))..))) showed a folding enthalpy [1] of -18.1 kcal/mol and a Tm [2] of 48.7 °C.

Sequence GCTCCGCGAAAGCAAAGC (((..((....))..))) has a folding enthalpy [1] of -11 kcal/mol and a Tm [2] of 31.5 °C.

GCTCCGCGAAAGCCAAGC (((..((....))..))) showed a folding enthalpy [1] of -8.28 kcal/mol and a Tm [2] of 26.1 °C.

GCTCCGCGAAAGCGAGC (((.(((....)))))) showed a folding enthalpy [1] of -20.6 kcal/mol and a Tm [2] of 61.7 °C.

Work on GCTCCGCGAAAGCGTCGC ((..(((....)))..)) yielded a folding enthalpy [1] of -15.9 kcal/mol and a Tm [2] of 35.2 °C.
